# Results of several laboratories.
# Lines come from different studies, so protocols differ.
# SPHK1: Sphingosine kinase 1 (SPHK1, Homo sapiens, UniProt Q9NYA1)
# PARP1: Poly [ADP-ribose] polymerase 1 (PARP1, Homo sapiens, UniProt P09874)
# ADORA2A: Adenosine receptor A2a (ADORA2A, Homo sapiens, UniProt P29274)
# CNR1: Cannabinoid receptor 1 (CNR1, Homo sapiens, UniProt P21554)
# EHMT1: Histone-lysine N-methyltransferase EHMT1 (EHMT1, Homo sapiens, UniProt Q9H9B1)
# PDE5A: cGMP-specific 3',5'-cyclic phosphodiesterase (PDE5A, Homo sapiens, UniProt O76074)
SMILES,target,test,setting,inhibition [%]
CCc1ccc(CCc2ccc(-c3noc([C@@H]4CCCN4C(=N)N)n3)cc2C(F)(F)F)cc1,SPHK1,"enzyme activity, inhibitor, radiometric",1 µM,13
O=c1[nH]c(-c2c[nH]c3ncccc23)nc2ccccc12,PARP1,"enzyme activity, inhibitor, ELISA",1 µM,7
O=C(c1ccc(Cl)cc1)N(Cc1ccccc1)C1CCCCC1,ADORA2A,cell-free assay,10 µM,9.1
O=C(CN1CCN(c2ccccc2)CC1)Nc1ccc2oc(-c3ccco3)nc2c1,ADORA2A,"ligand displacement, radioligand","10 µM, cell membranes",12
COc1ccc(-n2nc(OCCCN3CCCCC3)ccc2=O)cc1,CNR1,ligand displacement,1 µM,43.8
Cc1cc(O)c(C=O)c2c1C(=O)Oc1c(C)c(O)c3c(c1O2)C(O)OC3=O (stereo not shown),EHMT1,cell-free assay,10 µM,-4
COCCOc1ccc(N2CCN(CCc3ccc4oc(-c5ccco5)nc4c3)CC2)cc1,ADORA2A,"ligand displacement, radioligand","10 µM, cell membranes",10
O=C(CSc1nc2nccnc2c(=O)n1CCc1ccccc1)Nc1ccccc1,SPHK1,"enzyme activity, inhibitor",10 µM,< 20
CN1CCN(CCCOc2ccc(=O)n(-c3ccc(Cl)c(Cl)c3)n2)CC1,CNR1,ligand displacement,1 µM,27.4
O=C(Oc1cc(O)cc2c1C[C@@H](OC(=O)c1cc(O)c(O)c(O)c1)[C@@H](c1cc(O)c(O)c(O)c1)O2)c1cc(O)c(O)c(O)c1,EHMT1,cell-free assay,10 µM,-4
CC(C)CCn1c(SCC(=O)Nc2ccccc2C(F)(F)F)nc2nccnc2c1=O,SPHK1,"enzyme activity, inhibitor",10 µM,< 20
COC(=O)[C@@H]1Cc2c([nH]c3ccccc23)[C@@H](c2ccc(OC)c(OC)c2)N1,PDE5A,"enzyme activity, inhibitor, FP",50 µM,7
CCCC=CCOc1ccc(-c2noc([C@@H]3CCCN3C(=N)N)n2)cc1C(F)(F)F,SPHK1,"enzyme activity, inhibitor, radiometric",1 µM,12
Nc1ccc2c(c1)CCCn1nnnc1-2,PARP1,"enzyme activity, inhibitor",10 µM,31
CC(C)(C)OC(=O)N1CCN(Cc2ccc3oc(-c4ccco4)nc3c2)CC1,ADORA2A,"ligand displacement, radioligand","10 µM, cell membranes",15
O=C(c1ccc(F)cc1)N(Cc1ccccc1)C1CCCCC1,CNR1,cell-free assay,10 µM,18
O=C(O[C@@H]1Cc2c(O)cc(O)cc2O[C@@H]1c1cc(O)c(=O)c2c(O)c(O)cc([C@H]3Oc4cc(O)cc(O)c4C[C@H]3OC(=O)c3cc(O)c(O)c(O)c3)c2c1)c1cc(O)c(O)c(O)c1,EHMT1,cell-free assay,10 µM,0
COc1ccc(-c2nc3cc(CCCN4CCCCC4)ccc3o2)cc1OC,ADORA2A,"ligand displacement, radioligand","10 µM, cell membranes",10
[H]/N=C(/N)N1CCC[C@H]1c1nc(-c2ccc(OCCC=CCCCC)c(C(F)(F)F)c2)no1,SPHK1,"enzyme activity, inhibitor, radiometric",1 µM,4
Oc1cccc(Nc2nc(-c3ccc(F)cc3F)cs2)c1,ADORA2A,cell-free assay,10 µM,76
CCCCCC=CCOc1ccc(-c2noc([C@@H]3CCCN3C(=N)N)n2)cc1C(F)(F)F (mixture of isomers),SPHK1,"enzyme activity, inhibitor, radiometric",1 µM,54
O=C1C=C2CC3(O)COc4c(ccc(O)c4O)C3=C2C=C1O (stereo not shown),EHMT1,cell-free assay,10 µM,11
COC(=O)[C@H]1Cc2c([nH]c3ccccc23)[C@H](c2cccnc2)N1,PDE5A,"enzyme activity, inhibitor, FP",50 µM,30
[H]/N=C(\N)N1CCC[C@H]1c1nc(-c2ccc(OCC=Cc3ccc(F)cc3)c(C(F)(F)F)c2)no1,SPHK1,"enzyme activity, inhibitor, radiometric",1 µM,0
O=C(Nc1ccc(S(=O)(=O)N2CCC(Cl)CC2)cc1)c1ccc([N+](=O)[O-])o1,CNR1,"ligand displacement, radioligand",10 µM,20
COc1ccc(F)cc1C(=O)NCc1ccc(-c2nn([C@@H](C)C(F)(F)F)c(N)c2C(N)=O)cc1,"Mitogen-activated protein kinase kinase kinase 3 (MAP3K3, Homo sapiens, UniProt Q99759)","target engagement in cells, inhibitor, chemoproteomics",1 µM,-38.6
COc1ccc(-c2nc3cc(CCCN4CCN(c5ccccc5)CC4)ccc3o2)cc1OC,ADORA2A,"ligand displacement, radioligand","10 µM, cell membranes",11
CCCNc1nc2ccccc2n1Cc1ccc(Cl)cc1,"Kappa-type opioid receptor (OPRK1, Homo sapiens, UniProt P41145)",ligand displacement,10 µM,11.1
O=C(CSc1nc2nccnc2c(=O)n1CCc1ccccc1)Nc1nccs1,"Phosphatidylinositol 4-phosphate 3-kinase C2 domain-containing subunit beta (PIK3C2B, Homo sapiens, UniProt O00750)","enzyme activity, inhibitor",10 µM,68
N=C(N)N1CCC[C@H]1c1nc(-c2ccc(CCC3CCCC3)c(C(F)(F)F)c2)no1,SPHK1,"enzyme activity, inhibitor, radiometric",1 µM,0
Ic1cccc2cnccc12,PARP1,"enzyme activity, inhibitor",10 µM,19.5
CCN1C(=O)[C@H]2Cc3c([nH]c4ccccc34)[C@H](c3cccnc3)N2C1=O,PDE5A,"enzyme activity, inhibitor, FP",50 µM,58
CCCCC(CC)CNC(=N)NC(=N)NCCCCCCNC(=N)NC(=N)NCC(CC)CCCC (stereo not shown),EHMT1,cell-free assay,10 µM,-22
Cn1cncc1C1=CN(c2ncnc3[nH]cnc23)CCS1,"Interleukin-1 receptor-associated kinase-like 2 (IRAK2, Homo sapiens, UniProt O43187)","enzyme activity, inhibitor, radiometric",50 nM,30.7
Cc1cc(-c2ccc(/N=N/c3ccc4c(S(=O)(=O)O)cc(S(=O)(=O)O)c(N)c4c3O)c(C)c2)ccc1/N=N/c1ccc2c(S(=O)(=O)O)cc(S(=O)(=O)O)c(N)c2c1O,EHMT1,cell-free assay,10 µM,48
O=C(c1ccc(-c2nc3ccccc3c(=O)[nH]2)c(F)c1)N1CCn2c(nnc2C(F)(F)F)C1,PARP1,"enzyme activity, inhibitor, ELISA",1 µM,13
CC(C)(C)N1C(=O)[C@@H]2Cc3c([nH]c4ccccc34)[C@@H](c3cccnc3)N2C1=O,PDE5A,"enzyme activity, inhibitor, FP",50 µM,90
COc1cc(NC(C)=O)c(Cl)cc1C(=O)Nc1nccs1,"5-hydroxytryptamine receptor 2A (HTR2A, Homo sapiens, UniProt P28223)","ligand displacement, radioligand",10 µM,8.7
C=CCN1C(=O)[C@H]2Cc3c([nH]c4ccccc34)[C@H](c3ccc(Br)s3)N2C1=O,PDE5A,"enzyme activity, inhibitor, FP",10 µM,67
CCN(Cc1ccccc1C(F)(F)F)C(=O)C1CCN(S(=O)(=O)c2ccc3[nH]ncc3c2)CC1,"Endothelin-1 receptor (EDNRA, Homo sapiens, UniProt P25101)","ligand displacement, radioligand",10 µM,1
CCN1C(=O)[C@@H]2Cc3c([nH]c4ccccc34)[C@H](c3ccc(OC)c(OC)c3)N2C1=O,PDE5A,"enzyme activity, inhibitor, FP",50 µM,52
O=C1N=C(N2CCCCN2)S/C1=C\c1ccc(F)cc1O,"Thromboxane A2 receptor (TBXA2R, Homo sapiens, UniProt P21731)","ligand displacement, radioligand",10 µM,11
COC(=O)[C@@H]1Cc2c([nH]c3ccccc23)[C@@H](c2ccc(OC)c(OC)c2)N1C(=O)CCl,PDE5A,"enzyme activity, inhibitor, FP",50 µM,22
[H]/N=C(\N)N1CCC[C@H]1c1nc(-c2ccc(OCC=Cc3cccc(C(F)(F)F)c3)c(C(F)(F)F)c2)no1,SPHK1,"enzyme activity, inhibitor, radiometric",1 µM,0
COc1ccc([C@H]2c3[nH]c4ccccc4c3C[C@H]3C(=O)N(C(C)(C)C)C(=O)N23)cc1OC,PDE5A,"enzyme activity, inhibitor, FP",50 µM,58
CN(C)C1CCN(CC#Cc2nn(C3CCCC3)c3nc(NCc4ccccc4)ncc23)C1 (stereo not shown),"Serine/threonine-protein kinase TBK1 (TBK1, Homo sapiens, UniProt Q9UHD2)","enzyme activity, inhibitor, FRET",1 µM,3
